Columns and labels:
[1] = Drug metabolism in rat hepatocytes assessed as BMS-572273 metabolite level at 25 uM after 3 hrs by LC-MS/MS analysis; assay type: ADME, cell-based, Hepatocyte
Outline: (§1)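 Hepatocytes checked for viability by trypan blue exclusion, then diluted in Krebs-Henseleit buffer to 1.0 × 10^6 cells/ml. Incubated in duplicate with 25 µM compound at 37°C for 3 h on an orbital shaker (80 rpm) under 95/5 O2/CO2. Negative control had no cells. Stopped with ice-cold acetonitrile, sonicated, centrifuged; supernatant analysed by LC/MS/MS.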

[2] = Drug metabolism in cynomolgus monkey liver microsomes assessed as BMS-572273 metabolite level at 100 uM after 1 hr in presence of NADPH; assay type: ADME, Macaca fascicularis
Outline: (§2)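 Mouse, rat, dog, monkey and human liver microsomes (1 mg/ml protein) were incubated with 100 µM compound in 100 mM phosphate buffer. Reactions were started with 1 mM NADPH and run 1 h at 37°C in duplicate. Controls lacked protein or NADPH, plus a 7-ethoxycoumarin (100 µM) positive control. Metabolites were identified by LC/MS/MS.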

[3] = Drug metabolism in rat hepatocytes at 25 uM after 3 hrs by LC-MS/MS analysis; assay type: ADME, cell-based, Hepatocyte; outline: as §1
[4] = Drug metabolism in rat hepatocytes assessed as DPH-124921 metabolite level at 25 uM after 3 hrs by LC-MS/MS analysis; assay type: ADME, cell-based, Hepatocyte; outline: as §1
Hepatocyte [5] = assay: Detection of compound level in human cryopreserved hepatocytes treated with 25 uM of BMS-562086 after 3 hrs by LC-MS/MS analysis; assay type: ADME, cell-based
Outline: (§3)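 Mouse, rat, dog, monkey and human hepatocytes (trypan blue viability checked) at 1.0×10^6 cells/ml in Krebs-Henseleit buffer were incubated with 25 µM compound, in duplicate. Conditions were 37°C, 95/5 O2/CO2, orbital shaking, 3 h. 7-Ethoxycoumarin and 7-hydroxycoumarin (100 µM) served as positive controls, with a cell-free negative control. Reactions were quenched with ice-cold acetonitrile, then sonicated and centrifuged; supernatants were analysed by LC/MS/MS.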

[6] = Drug metabolism in cynomolgus monkey liver microsomes at 100 uM after 1 hr in presence of NADPH; assay type: ADME, Macaca fascicularis; outline: as §2
Liver microsome [7] = assay: Drug metabolism in dog liver microsomes assessed as BMS-572273 metabolite level at 100 uM after 1 hr in presence of NADPH; assay type: ADME, Canis lupus familiaris; outline: as §2
[8] = Drug metabolism in mouse liver microsomes assessed as DPH-123554 metabolite level at 100 uM after 1 hr in presence of NADPH; assay type: ADME
Outline: (§4)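 Liver microsomes (1 mg/ml protein) in 100 mM phosphate buffer with 100 µM test compound. Reaction started by adding NADPH (1 mM), then run at 37°C for 1 h in a shaking water bath, in duplicate. Controls lacked microsomal protein or NADPH; 7-ethoxycoumarin (100 µM) was the positive control. Metabolites identified by LC/MS/MS.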

[9] = Drug metabolism in mouse liver microsomes at 100 uM after 1 hr in presence of NADPH; assay type: ADME; outline: as §4
[10] = Drug metabolism in mouse liver microsomes assessed as DPH-124921 metabolite level at 100 uM after 1 hr in presence of NADPH; assay type: ADME; outline: as §4
[11] = Drug metabolism in cynomolgus monkey cryopreserved hepatocytes assessed as DPH-123554 metabolite level at 25 uM after 3 hrs by LC-MS/MS analysis; assay type: ADME, cell-based, Macaca fascicularis, Hepatocyte; outline: as §3
[12] = Drug metabolism in human cryopreserved hepatocytes assessed as BMS-572273 metabolite level at 25 uM after 3 hrs by LC-MS/MS analysis; assay type: ADME, cell-based, Hepatocyte; outline: as §1
Liver microsome [13] = assay: Drug metabolism in dog liver microsomes at 100 uM after 1 hr in presence of NADPH; assay type: ADME, Canis lupus familiaris; outline: as §4
[14] = Drug metabolism in beagle dog hepatocytes assessed as BMS-572273 metabolite level at 25 uM after 3 hrs by LC-MS/MS analysis; assay type: ADME, cell-based, Canis lupus familiaris, Hepatocyte; outline: as §3
[15] = Drug metabolism in beagle dog hepatocytes at 25 uM after 3 hrs by LC-MS/MS analysis; assay type: ADME, cell-based, Canis lupus familiaris, Hepatocyte; outline: as §3
[16] = Drug metabolism in cynomolgus monkey cryopreserved hepatocytes assessed as DPH-124921 metabolite level at 25 uM after 3 hrs by LC-MS/MS analysis; assay type: ADME, cell-based, Macaca fascicularis, Hepatocyte; outline: as §3
[17] = Drug metabolism in human cryopreserved hepatocytes assessed as DPH-124921 metabolite level at 25 uM after 3 hrs by LC-MS/MS analysis; assay type: ADME, cell-based, Hepatocyte; outline: as §1
[18] = Drug metabolism in cynomolgus monkey liver microsomes assessed as DPH-123554 metabolite level at 100 uM after 1 hr in presence of NADPH; assay type: ADME, Macaca fascicularis; outline: as §2
[19] = Drug metabolism in rat hepatocytes assessed as DPH-123554 metabolite level at 25 uM after 3 hrs by LC-MS/MS analysis; assay type: ADME, cell-based, Hepatocyte; outline: as §1
[20] = Drug metabolism in mouse hepatocytes at 25 uM after 3 hrs by LC-MS/MS analysis; assay type: ADME, cell-based, Hepatocyte; outline: as §1
[21] = Drug metabolism in mouse hepatocytes assessed as BMS-572273 metabolite level at 25 uM after 3 hrs by LC-MS/MS analysis; assay type: ADME, cell-based, Hepatocyte; outline: as §1
[22] = Drug metabolism in cynomolgus monkey cryopreserved hepatocytes at 25 uM after 3 hrs by LC-MS/MS analysis; assay type: ADME, cell-based, Macaca fascicularis, Hepatocyte; outline: as §3
[23] = Drug metabolism in mouse hepatocytes assessed as DPH-124921 metabolite level at 25 uM after 3 hrs by LC-MS/MS analysis; assay type: ADME, cell-based, Hepatocyte; outline: as §1
[24] = Drug metabolism in mouse hepatocytes assessed as DPH-123554 metabolite level at 25 uM after 3 hrs by LC-MS/MS analysis; assay type: ADME, cell-based, Hepatocyte; outline: as §1
[25] = Drug metabolism in human cryopreserved hepatocytes assessed as DPH-123554 metabolite level at 25 uM after 3 hrs by LC-MS/MS analysis; assay type: ADME, cell-based, Hepatocyte; outline: as §1
Liver microsome [26] = assay: Drug metabolism in human liver microsomes assessed as DPH-124921 metabolite level at 100 uM after 1 hr in presence of NADPH; assay type: ADME; outline: as §4
Liver microsome [27] = assay: Drug metabolism in rat liver microsomes assessed as BMS-572273 metabolite level at 100 uM after 1 hr in presence of NADPH; assay type: ADME; outline: as §4
Liver microsome [28] = assay: Drug metabolism in human liver microsomes at 100 uM after 1 hr in presence of NADPH; assay type: ADME; outline: as §4
Liver microsome [29] = assay: Drug metabolism in human liver microsomes assessed as DPH-123554 metabolite level at 100 uM after 1 hr in presence of NADPH; assay type: ADME; outline: as §4
Hepatocyte [30] = assay: Detection of compound level in mouse hepatocytes treated with 25 uM of BMS-562086 after 3 hrs by LC-MS/MS analysis; assay type: ADME, cell-based; outline: as §3
[31] = Detection of compound level in beagle dog hepatocytes treated with 25 uM of BMS-562086 after 3 hrs by LC-MS/MS analysis; assay type: ADME, cell-based, Canis lupus familiaris, Hepatocyte; outline: as §3
[32] = Drug metabolism in cynomolgus monkey liver microsomes assessed as DPH-124921 metabolite level at 100 uM after 1 hr in presence of NADPH; assay type: ADME, Macaca fascicularis; outline: as §2
[33] = Drug metabolism in cynomolgus monkey cryopreserved hepatocytes assessed as BMS-572273 metabolite level at 25 uM after 3 hrs by LC-MS/MS analysis; assay type: ADME, cell-based, Macaca fascicularis, Hepatocyte; outline: as §3
Liver microsome [34] = assay: Drug metabolism in rat liver microsomes assessed as DPH-124921 metabolite level at 100 uM after 1 hr in presence of NADPH; assay type: ADME; outline: as §4
[35] = Drug metabolism in human cryopreserved hepatocytes at 25 uM after 3 hrs by LC-MS/MS analysis; assay type: ADME, cell-based, Hepatocyte; outline: as §1

| Drug metabolism [1] | Drug metabolism [2] | Drug metabolism [3] | Drug metabolism [4] | Drug metabolism (Hepatocyte [5]) | Drug metabolism [6] | Drug metabolism (Liver microsome [7]) | Drug metabolism [8] | Drug metabolism [9] | Drug metabolism [10] | Drug metabolism [11] | Drug metabolism [12] | Drug metabolism (Liver microsome [13]) | Drug metabolism [14] | Drug metabolism [15] | Drug metabolism [16] | Drug metabolism [17] | Drug metabolism [18] | Drug metabolism [19] | Drug metabolism [20] | Structure (SMILES) | also measured |
| --- | --- | --- | --- | --- | --- | --- | --- | --- | --- | --- | --- | --- | --- | --- | --- | --- | --- | --- | --- | --- | --- |
| metabolite_detected | metabolite_detected | metabolite_detected | metabolite_detected | metabolite_detected | metabolite_detected | metabolite_detected | metabolite_detected | metabolite_detected | metabolite_detected | metabolite_detected | metabolite_detected | metabolite_detected | metabolite_detected | metabolite_detected | metabolite_detected | metabolite_detected | metabolite_detected | metabolite_detected | metabolite_detected | COc1ccc(-c2c(C)nn3c(O)nc(C)nc23)c(C)n1 | Drug metabolism [21]: metabolite_detected; Drug metabolism [22]: metabolite_detected; Drug metabolism [23]: metabolite_detected; Drug metabolism [24]: metabolite_detected; Drug metabolism [25]: metabolite_detected; Drug metabolism (Liver microsome [26]): metabolite_detected; Drug metabolism (Liver microsome [27]): metabolite_detected; Drug metabolism (Liver microsome [28]): metabolite_detected; Drug metabolism (Liver microsome [29]): metabolite_detected; Drug metabolism (Hepatocyte [30]): metabolite_detected; Drug metabolism [31]: metabolite_detected; Drug metabolism [32]: metabolite_detected; Drug metabolism [33]: metabolite_detected; Drug metabolism (Liver microsome [34]): metabolite_detected; Drug metabolism [35]: metabolite_detected |
| metabolite_detected | metabolite_detected | metabolite_detected | metabolite_detected | metabolite_detected | metabolite_detected | metabolite_detected | metabolite_detected | metabolite_detected | metabolite_detected | metabolite_detected | metabolite_detected | metabolite_detected | metabolite_detected | metabolite_detected | metabolite_detected | metabolite_detected | metabolite_detected | metabolite_detected | metabolite_detected | CC[C@@H](C)Nc1nc(C)nc2c(-c3ccc(OC)nc3C)c(C)nn12 [PEXACERFONT] | Drug metabolism [21]: metabolite_detected; Drug metabolism [22]: metabolite_detected; Drug metabolism [23]: metabolite_detected; Drug metabolism [24]: metabolite_detected; Drug metabolism [25]: metabolite_detected; Drug metabolism (Liver microsome [26]): metabolite_detected; Drug metabolism (Liver microsome [27]): metabolite_detected; Drug metabolism (Liver microsome [28]): metabolite_detected; Drug metabolism (Liver microsome [29]): metabolite_detected; Drug metabolism (Hepatocyte [30]): metabolite_detected; Drug metabolism [31]: metabolite_detected; Drug metabolism [32]: metabolite_detected; Drug metabolism [33]: metabolite_detected; Drug metabolism (Liver microsome [34]): metabolite_detected; Drug metabolism [35]: metabolite_detected |
